Source: ChEMBL document CHEMBL1141383, “Polycationic sulfonamides for the sequestration of endotoxin” (J Med Chem, 2007)

Columns and labels:
HEK293 = test: Inhibition of LPS-induced NF-kappaB production in HEK293 cells; format: functional, cell-based; settings: Homo sapiens
Summary of the method: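 HEK293 cells cotransfected with TLR4, CD14 and MD2 were stimulated with LPS, and induction of NF-κB was quantified. IC50 is the concentration inhibiting 50% of the response. Run in triplicate with polymyxin B reference and negative and positive controls.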

Blood [1] = test: Inhibition of LPS-induced IL8 release in human whole blood; format: functional, tissue-based
Summary of the method: (§1)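 Healthy human whole blood, ex vivo, was stimulated with LPS. TNF-α, IL-1β, IL-6, IL-8, IL-10 and IL-12p70 were quantified concurrently by a multiplexed flow-cytometric bead array. IC50 is the concentration inhibiting 50% of the response. Run in triplicate with polymyxin B reference and negative and positive controls.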

Blood [2] = test: Inhibition of LPS-induced IL6 release in human whole blood; format: functional, tissue-based; summary of the method: as §1
[3] = Binding affinity to lipid A moiety of LPS in gram negative bacteria by fluorescent-based displacement assay
Summary of the method: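 LPS binding measured by automated rapid-throughput fluorescence displacement of the probe BODIPY-TR cadaverine from LPS. ED50 is the concentration displacing 50% of LPS-bound probe. Run in triplicate, with polymyxin B as reference and negative and positive controls.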

Blood [4] = test: Inhibition of LPS-induced TNFalpha release in human whole blood; format: functional, tissue-based; summary of the method: as §1
J774.1 = test: Inhibition of LPS-induced nitric oxide production in murine J774.1 cells by automated Griess assay; format: functional, cell-based; settings: Mus musculus
Summary of the method: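 Murine macrophage J774A.1 cells were stimulated with 100 ng/mL LPS, and NO was read by automated Griess assay. IC50 is the concentration inhibiting 50% of the response. Run in triplicate with polymyxin B reference and negative and positive controls.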

Mus musculus [5] = test: Protection against LPS-induced lethality in galactosamine-sensitized CF1 mouse model of septic shock at 8 mg/kg after 24 hrs; format: functional, organism-based; design: dose 8 mg/kg
Summary of the method: (§2)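 Female outbred CF-1 mice, 9–11 weeks old and 22–28 g, were sensitized with D-galactosamine. Cohorts of five received graded compound doses in saline i.p. in one flank, immediately before an i.p. challenge of 200 ng E. coli 0111:B4 LPS (2× LD100) in the other flank. Lethality was scored at 24 h.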

Mus musculus [6] = test: Protection against LPS-induced lethality in galactosamine-sensitized CF1 mouse model of septic shock at >2 mg/kg after 24 hrs; format: functional, organism-based; summary of the method: as §2

IC50 (Blood [1]) [µM]	IC50 (Blood [2]) [µM]	ED50 [3] [µM]	IC50 (Blood [4]) [µM]	IC50 (J774.1) [µM]	IC50 [3] [µM]	SMILES	IC50 (HEK293) [µM]	Activity (Mus musculus [5])	Activity (Mus musculus [6])
22.4	29.4	2.89	32.9	1.09	–	CCCCCCCCCCS(=O)(=O)NCCCNCCCNCCCCNCCCN	0.278	–	–
–	–	3.98	–	2.27	–	CCCCCCCCCCCCS(=O)(=O)NCCCN(CCCNCCCCNCCCN)CCCNS(=O)(=O)CCCCCCCCCCCC	13.2	–	–
–	–	1	–	9.02	–	CCCCCCCC(=O)NCCCN(CCCNCCCCNCCCN)CCCNC(=O)CCCCCCC	9.76	–	–
–	–	4.45	–	0.23	–	CCCCCCCCCCCCCCCCCCS(=O)(=O)NCCCNCCCNCCCCNCCCN	1.06	–	–
–	–	10.6	–	–	–	CCCCCCCCS(=O)(=O)NCCNCCCNCCN	13.8	–	–
15.3	12.1	2.92	30.1	0.39	–	CCCCCCCCCCCCS(=O)(=O)NCCCNCCCNCCCCNCCCN	0.19	–	–
–	–	55.2	–	5	–	CCCCCCCCCCCCS(=O)(=O)NCCCNCCCNCCCCNCCCNCCCNS(=O)(=O)CCCCCCCCCCCC	10.3	–	–
–	–	45.6	–	13.7	–	CCCCCCCCCCCCCCCCS(=O)(=O)N(CCCN)CCCCNCCCN	2.68	–	–
–	–	2.69	–	1.34	–	CCCCCCCCCCCCS(=O)(=O)NCCCNCCCCNCCCN	0.41	–	–
–	–	12.3	–	–	–	CCCCCCCCCCCCCCCCS(=O)(=O)NCCCN(CCCN)CCCN	9.19	–	–
–	–	> 5000	–	30.9	–	CCCCCCCCCCCCCCCCS(=O)(=O)NCCCOCCCCOCCCN	22.4	–	–
–	–	3.83	–	–	–	CCCCCCCCCCCCS(=O)(=O)NCCCNC/C=C/CNCCCN	0.522	–	–
–	–	12.4	–	–	–	CCCCCCCCS(=O)(=O)NCCCNC/C=C/CNCCCN	12.7	–	–
–	–	3.54	–	–	–	CCCCCCCCCCCCCCCCS(=O)(=O)NCCN(CCN)CCN	0.379	–	–
–	–	133	–	6.3	–	CCCCCCCCCCCCCCCCS(=O)(=O)NCCCNCCCNCCCCNCCCNCCCNS(=O)(=O)CCCCCCCCCCCCCCCC	11.7	–	–
15.1	5.92	4.71	14.2	0.12	4.2	CCCCCCCCCCCCCCCCS(=O)(=O)NCCCNCCCNCCCCNCCCN	0.2	Dose-dependent effect	–
–	–	4.27	–	–	–	CCCCCCCCCCCCS(=O)(=O)NCCCNCCCNCCCN	0.363	–	–
–	–	2.17	–	1.82	–	CCCCCCCCS(=O)(=O)NCCCN(CCCNCCCCNCCCN)CCCNS(=O)(=O)CCCCCCCC	0.669	–	–

IC50 (Blood [1]) [µM]	IC50 (Blood [2]) [µM]	ED50 [3] [µM]	IC50 (Blood [4]) [µM]	IC50 (J774.1) [µM]	IC50 [3] [µM]	SMILES	IC50 (HEK293) [µM]	Activity (Mus musculus [5])	Activity (Mus musculus [6])
–	–	1.16	–	0.43	–	CCCCCCCCCCS(=O)(=O)NCCCN(CCCNCCCNCCCCNCCCN)CCCNS(=O)(=O)CCCCCCCCCC	2.2	–	–
–	–	6.82	–	0.51	–	CCCCCCCCCCCCS(=O)(=O)NCCCN(CCCNCCCNCCCCNCCCN)CCCNS(=O)(=O)CCCCCCCCCCCC	16.4	–	–
–	–	9.31	–	5.2	–	CCCCCCCCCCCCCCCCS(=O)(=O)NCCCN(CCCNCCCNCCCCNCCCN)CCCNS(=O)(=O)CCCCCCCCCCCCCCCC	2.68	–	–
–	–	28.3	–	–	–	CCCCCCCCCCCCCCCCCCS(=O)(=O)NCCCN(CCCNCCCCNCCCN)CCCNS(=O)(=O)CCCCCCCCCCCCCCCCCC	64	–	–
12.5	7.77	2.62	11	0.32	–	CCCCCCCCS(=O)(=O)NCCCN(CCCNCCCNCCCCNCCCN)CCCNS(=O)(=O)CCCCCCCC	0.3	–	Toxic
–	–	4.77	–	–	–	CCCCCCCCCCCCS(=O)(=O)NCCNCCCNCCN	0.686	–	–
–	–	2.84	–	6.47	–	CCCCCCCCS(=O)(=O)NCCCNCCCNCCCCNCCCN	0.816	–	–
15.4	8.8	6.01	18	0.48	–	CCCCCCCCCCCCCCCCCCS(=O)(=O)NCCCNCCCCNCCCN	0.36	–	–
–	–	13.5	–	0.692	–	CCCCCCCCCCS(=O)(=O)NCCCNCCCNCCCCNCCCNCCCNS(=O)(=O)CCCCCCCCCC	4.2	–	–
–	–	1.32	–	2.48	–	CCCCCCCC(=O)NCCCN(CCCNCCCNCCCCNCCCN)CCCNC(=O)CCCCCCC	3.17	–	–
–	–	5000	–	4.22	–	CCCCCCCCCCCCCCCCCCS(=O)(=O)NCCCNCCCNCCCCNCCCNCCCNS(=O)(=O)CCCCCCCCCCCCCCCCCC	6.49	–	–
–	–	2.4	–	1.1	–	CCCCCCCCCCS(=O)(=O)NCCCN(CCCNCCCCNCCCN)CCCNS(=O)(=O)CCCCCCCCCC	5.17	–	–
–	–	2.6	–	0.577	–	CCCCCCCCS(=O)(=O)NCCCNCCCNCCCCNCCCNCCCNS(=O)(=O)CCCCCCCC	0.607	–	–
15.2	8.17	3.87	22.1	0.45	–	CCCCCCCCCCCCCCCCS(=O)(=O)NCCCNCCCCNCCCN	0.28	Dose-dependent effect	–
–	–	3.7	–	4.42	–	CCCCCCCCCCS(=O)(=O)NCCCNCCCCNCCCN	0.5	–	–
–	–	6.64	–	1.44	–	CCCCCCCCS(=O)(=O)NCCCNCCCCNCCCN	33.3	–	–
–	–	6.7	–	–	–	CCCCCCCCS(=O)(=O)NCCCNCCCNCCCN	5.56	–	–
–	–	26.4	–	15.1	–	CCCCCCCCCCCCCCCCS(=O)(=O)NCCCN(CCCNCCCCNCCCN)CCCNS(=O)(=O)CCCCCCCCCCCCCCCC	4.85	–	–
